Measured values published in ChEMBL document CHEMBL5303300, “EUbOPEN Chemogenomics Library - Multiplex” (2023).
“And” between values parts separate entries of the source, which are not always exact repeats. Identical values can stand only once.

Columns and labels:
[1] = system: Fibroblast; assay: Multiplex assay against human fibroblast; format: toxicity, cell-based; details: number of replicates 2
How it was run: (§1)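 Per cents of healthy-nucleus cells form the tubulin, mitochondrial-mass and membrane-permeability phenotype values. Live cells were stained at seeding with Hoechst33342, BioTracker Green Microtubule Cytoskeleton Dye, MitoTracker Red and Annexin V Alexa Fluor 680. After compound addition they were imaged on a CQ1 microscope at 37°C and 5% CO2, and CellPathfinder machine-learning gating split them into Hoechst high-intensity objects or normal cells, normal cells into healthy, pyknosed or fragmented nuclei, and pyknosed cells into mitotic or apoptotic.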

[2] = system: U2OS; assay: Multiplex assay against U2OS; format: toxicity, cell-based; details: human, number of replicates 2; how it was run: as §1
[3] = 24 h, 1 µM, compound concentration 1 uM
[4] = 24 h, 10 µM, compound concentration 10 uM
[5] = 48 h, 1 µM, compound concentration 1 uM
[6] = 48 h, 10 µM, compound concentration 10 uM
[7] = 12 h, 1 µM, compound concentration 1 uM
[8] = 12 h, 10 µM, compound concentration 10 uM

In the case of CC1=C(C)C(=O)C(C(C)(C)CC(=O)N(CCCCSC[C@H]2O[C@@H](n3cnc4c(N)ncnc43)[C@H](O)[C@@H]2O)Cc2cccc(-c3ccc(Cl)cc3)c2)=C(C)C1=O, the “Population Mitotic Cells (%)” value [1, 3] is reported as 42% and 48%, the “Population Normal (%)” value [1, 3] is reported as 99% and 100% and the “Population Pyknosed Nuclei (%)” value [1, 3] is reported as 5% and 11%. The “Population Tubulin-Different-Phenotype (%)” value [1, 3] was 24% and 12%, the “Total Cell Count” value [1, 3] was 235 and 305 and the “Population Apoptotic (%)” value [1, 4] was 46% and 45%. For the same molecule, the “Population Fragmented Nuclei (%)” value [1, 4] was 13% and 14%, the “Population Healthy Nuclei (%)” value [1, 4] was 78% and 68% and the “Population Hoechst High Intensity Objects (%)” value [1, 4] was 0%. For the same molecule, the “Population Membrane Permeable-Phenotype (%)” value [1, 4] was 4% and 8%, the “Population Mitochondria Different-Phenotype (%)” value [1, 4] was 13% and 17% and the “Population Mitotic Cells (%)” value [1, 4] was 53% and 54%. For the same molecule, the “Population Normal (%)” value [1, 4] was 100% and 99%, the “Population Pyknosed Nuclei (%)” value [1, 4] was 8% and 17% and the “Population Tubulin-Different-Phenotype (%)” value [1, 4] was 78% and 83%. The “Total Cell Count” value [1, 4] was 182 and 183, the “Population Apoptotic (%)” value [1, 5] was 50% and the “Population Fragmented Nuclei (%)” value [1, 5] was 12% and 13%. For the same molecule, the “Population Healthy Nuclei (%)” value [1, 5] was 83% and 81%, the “Population Hoechst High Intensity Objects (%)” value [1, 5] was 0% and the “Population Membrane Permeable-Phenotype (%)” value [1, 5] was 3% and 1%. The “Population Mitochondria Different-Phenotype (%)” value [1, 5] was 0%, the “Population Mitotic Cells (%)” value [1, 5] was 50% and the “Population Normal (%)” value [1, 5] was 99%. The “Population Pyknosed Nuclei (%)” value [1, 5] was 3% and 5%, the “Population Tubulin-Different-Phenotype (%)” value [1, 5] was 13% and 5% and the “Total Cell Count” value [1, 5] was 257 and 316. The “Population Apoptotic (%)” value [1, 6] was 71% and 65%, the “Population Fragmented Nuclei (%)” value [1, 6] was 18% and 20% and the “Population Healthy Nuclei (%)” value [1, 6] was 74% and 69%. The “Population Hoechst High Intensity Objects (%)” value [1, 6] was 0%, the “Population Membrane Permeable-Phenotype (%)” value [1, 6] was 0% and 5% and the “Population Mitochondria Different-Phenotype (%)” value [1, 6] was 6% and 13%. The “Population Mitotic Cells (%)” value [1, 6] was 28% and 35%, the “Population Normal (%)” value [1, 6] was 100% and the “Population Pyknosed Nuclei (%)” value [1, 6] was 7% and 10%. The “Population Tubulin-Different-Phenotype (%)” value [1, 6] was 76% and 69%, the “Total Cell Count” value [1, 6] was 197 and the “Population Apoptotic (%)” value [2, 7] was 33% and 50%. The “Population Fragmented Nuclei (%)” value [2, 7] was 4% and 7%, the “Population Healthy Nuclei (%)” value [2, 7] was 85% and 72% and the “Population Hoechst High Intensity Objects (%)” value [2, 7] was 0%. The “Population Membrane Permeable-Phenotype (%)” value [2, 7] was 5% and 6%, the “Population Mitochondria Different-Phenotype (%)” value [2, 7] was 4% and 0% and the “Population Mitotic Cells (%)” value [2, 7] was 66% and 50%. The “Population Normal (%)” value [2, 7] was 99% and 100%, the “Population Pyknosed Nuclei (%)” value [2, 7] was 10% and 20% and the “Population Tubulin-Different-Phenotype (%)” value [2, 7] was 57% and 34%. The “Population Apoptotic (%)” value [2, 8] was 75% and 58%, the “Population Fragmented Nuclei (%)” value [2, 8] was 8% and 4% and the “Population Healthy Nuclei (%)” value [2, 8] was 69% and 79%. For the same molecule, the “Population Hoechst High Intensity Objects (%)” value [2, 8] was 0%, the “Population Membrane Permeable-Phenotype (%)” value [2, 8] was 16% and 24% and the “Population Mitochondria Different-Phenotype (%)” value [2, 8] was 40% and 33%. The “Population Mitotic Cells (%)” value [2, 8] was 25% and 41%, the “Population Normal (%)” value [2, 8] was 100% and the “Population Pyknosed Nuclei (%)” value [2, 8] was 22% and 16%. For the same molecule, the “Population Tubulin-Different-Phenotype (%)” value [2, 8] was 96% and 86%, the “Population Apoptotic (%)” value [2, 3] was 53% and 77% and the “Population Fragmented Nuclei (%)” value [2, 3] was 2% and 6%. For the same molecule, the “Population Healthy Nuclei (%)” value [2, 3] was 89% and 77%, the “Population Hoechst High Intensity Objects (%)” value [2, 3] was 0% and the “Population Membrane Permeable-Phenotype (%)” value [2, 3] was 3% and 4%. For the same molecule, the “Population Mitochondria Different-Phenotype (%)” value [2, 3] was 4% and 6%, the “Population Mitotic Cells (%)” value [2, 3] was 46% and 22% and the “Population Normal (%)” value [2, 3] was 99% and 100%. The “Population Pyknosed Nuclei (%)” value [2, 3] was 7% and 15%, the “Population Tubulin-Different-Phenotype (%)” value [2, 3] was 66% and 42% and the “Population Apoptotic (%)” value [2, 4] was 87% and 79%. For the same molecule, the “Population Healthy Nuclei (%)” value [2, 4] was 53% and 70%, the “Population Hoechst High Intensity Objects (%)” value [2, 4] was 0% and the “Population Membrane Permeable-Phenotype (%)” value [2, 4] was 50% and 23%. The “Population Mitochondria Different-Phenotype (%)” value [2, 4] was 42% and 45%, the “Population Mitotic Cells (%)” value [2, 4] was 12% and 20% and the “Population Normal (%)” value [2, 4] was 100% and 99%. The “Population Pyknosed Nuclei (%)” value [2, 4] was 30% and 25%, the “Population Tubulin-Different-Phenotype (%)” value [2, 4] was 78% and 90% and the “Population Apoptotic (%)” value [2, 5] was 100% and 39%. The “Population Fragmented Nuclei (%)” value [2, 5] was 9% and 3%, the “Population Healthy Nuclei (%)” value [2, 5] was 77% and 89% and the “Population Hoechst High Intensity Objects (%)” value [2, 5] was 0%. The “Population Membrane Permeable-Phenotype (%)” value [2, 5] was 4% and 1%, the “Population Mitochondria Different-Phenotype (%)” value [2, 5] was 7% and 0% and the “Population Normal (%)” value [2, 5] was 100%. For the same molecule, the “Population Pyknosed Nuclei (%)” value [2, 5] was 12% and 7%, the “Population Tubulin-Different-Phenotype (%)” value [2, 5] was 56% and 79% and the “Population Apoptotic (%)” value [2, 6] was 68% and 78%. For the same molecule, the “Population Healthy Nuclei (%)” value [2, 6] was 32% and 66%, the “Population Hoechst High Intensity Objects (%)” value [2, 6] was 0% and the “Population Membrane Permeable-Phenotype (%)” value [2, 6] was 66% and 36%. The “Population Mitochondria Different-Phenotype (%)” value [2, 6] was 58% and 52%, the “Population Mitotic Cells (%)” value [2, 6] was 31% and 21% and the “Population Normal (%)” value [2, 6] was 100% and 99%. For the same molecule, the “Population Pyknosed Nuclei (%)” value [2, 6] was 51% and 28% and the “Population Tubulin-Different-Phenotype (%)” value [2, 6] was 100% and 82%.
